Experimental data reported in ChEMBL document CHEMBL3108749, “Discovery of a non-estrogenic irreversible inhibitor of 17β-hydroxysteroid dehydrogenase type 1 from 3-substituted-16β-(m-carbamoylbenzyl)-estradiol derivatives” (J Med Chem, 2014).
Blank lines part the entries; values can stand above or below the compound they belong to. Activity calls are given as the source filed them. The calls are words filed in the database; no cut-off is given here.

Experiments:
[1] = target: T1, 17-beta-hydroxysteroid dehydrogenase type 1 (Homo sapiens) (UniProt P14061); test: Inhibition of 17-beta HSD1 in human T47D cells assessed as transformation of [14C]E1 to [14C]E2 at 0.1 uM after 24 hrs by thin layer chromatography; assay type: cell-based
T1 sequence (whole entry): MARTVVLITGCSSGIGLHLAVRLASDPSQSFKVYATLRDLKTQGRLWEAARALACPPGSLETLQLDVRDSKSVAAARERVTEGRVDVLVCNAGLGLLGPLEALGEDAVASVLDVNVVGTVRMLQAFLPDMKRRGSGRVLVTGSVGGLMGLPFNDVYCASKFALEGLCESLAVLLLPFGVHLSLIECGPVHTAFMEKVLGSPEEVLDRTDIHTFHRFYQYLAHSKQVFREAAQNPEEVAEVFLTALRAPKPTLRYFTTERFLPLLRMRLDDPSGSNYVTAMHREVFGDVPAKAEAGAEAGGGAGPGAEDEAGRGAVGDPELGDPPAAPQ
How it was run: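 T-47D cells (endogenous 17β-HSD1) are seeded at 3000 cells/well in RPMI with insulin (50 ng/mL) and 5% charcoal-stripped FBS. After 24 h, compound (from EtOH stock, 0.1 μM final) is added with [14C]-E1 (60 nM) for 24 h. Steroids are extracted into diethyl ether, separated by silica TLC (toluene/acetone 4:1) and quantified. Mean ± SD of ≥2 independent experiments in triplicate.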

T47D [2] = test: Cytotoxicity against human estrogen-starved estrogen-sensitive T47D cells assessed as cell growth at 0.1 uM after 7 days by MTS assay relative to control; assay type: functional; settings: 168 h, read-out: Activity
How it was run: (§1)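 MCF-7 (DMEM-F12) or T-47D (RPMI) cells are kept in medium with insulin (50 ng/mL) and 5% dextran-coated charcoal-treated FBS, seeded at 3000 cells/well. After 48 h, medium is replaced with medium containing compound, renewed every two days, and cells grow seven days. Growth is read by CellTiter 96 aqueous (MTS) assay as % proliferation vs basal control (0%). Scored −/+/++/+++ bands.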

T47D [3] = test: Cytotoxicity against human estrogen-starved estrogen-sensitive T47D cells assessed as cell growth at 1 uM after 7 days by MTS assay relative to control; assay type: functional; settings: 168 h, read-out: Activity; how it was run: as §1
[4] = target: T2, 17-beta-hydroxysteroid dehydrogenase type 1 (Homo sapiens, UniProt P14061); test: Inhibition of 17-beta HSD1 in human T47D cells; assay type: cell-based
T2 sequence (P14061 whole entry): T1 sequence (whole entry)
How it was run: (§2)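 Intact T-47D cells in RPMI with insulin (50 ng/mL) and 5% dextran-charcoal-treated FBS. After 24 h, inhibitor (from EtOH stock) added at 0.1 or 1 μM for screening or 1 nM–10 μM for IC50, with [14C]-E1 (60 nM), for 24 h. Ether extraction, TLC (toluene/acetone 4:1). IC50 = concentration halving E1→E2 conversion; triplicates, at least two experiments.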

[5] = target: T3, Very-long-chain 3-oxoacyl-CoA reductase (Homo sapiens) (UniProt Q53GQ0); test: Inhibition of 17-beta HSD12 (unknown origin) transfected in HEK293 cells using [14C]E1 as substrate at 10 uM; assay type: cell-based
T3 sequence (whole entry): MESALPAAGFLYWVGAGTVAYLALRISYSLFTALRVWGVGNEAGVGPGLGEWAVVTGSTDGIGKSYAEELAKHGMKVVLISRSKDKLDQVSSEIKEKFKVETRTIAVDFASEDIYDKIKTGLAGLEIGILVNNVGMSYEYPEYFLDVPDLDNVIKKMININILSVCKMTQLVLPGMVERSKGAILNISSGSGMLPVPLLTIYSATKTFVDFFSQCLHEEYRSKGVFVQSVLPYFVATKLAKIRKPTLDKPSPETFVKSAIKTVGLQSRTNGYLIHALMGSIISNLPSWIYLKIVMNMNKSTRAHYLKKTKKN
How it was run: (§3)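 Stably transfected HEK-293 cells in stripped-serum MEM with G418 and insulin, seeded 48 h. Then treated with compound in DMSO (<0.5% final) plus 60 nM substrate: [14C]-E2 for 17β-HSD2, [14C]-E1 for 17β-HSD7 and 17β-HSD12. Stopped at 12–25% substrate conversion; ether extraction, TLC, radiolabel quantification; triplicates, at least two experiments.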

MCF7 [6] = test: Cytotoxicity against human estrogen-starved estrogen-sensitive MCF7 cells assessed as cell growth at 1 uM after 7 days by MTS assay relative to control; assay type: functional; settings: MCF7, 168 h, read-out: Activity; how it was run: as §1
[7] = target: T1, 17-beta-hydroxysteroid dehydrogenase type 1 (Homo sapiens); test: Inhibition of 17-beta HSD1 (unknown origin) using [14C]E1 as substrate at 0.1 to 0.5 uM by thin layer chromatography; settings: TDE = time-dependent effect
How it was run: (§4)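 Purified 17β-HSD1 in buffer (100 mM Tris, 20% glycerol, 0.2 mg/mL BSA, 2 mM EDTA) with 1 mM NADPH, preincubated at 37 °C with inhibitor (0, 100 or 500 nM), with or without unlabeled E1 (500 nM), over varying times. Then diluted 1:20 with [14C]-E1 (60 nM final), 45 min at 37 °C. Ether extraction, TLC, radiolabel quantification; activity as % of initial; triplicate.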

[8] = target: T1, 17-beta-hydroxysteroid dehydrogenase type 1 (Homo sapiens); test: Irreversible inhibition of 17-beta HSD1 (unknown origin) using [14C]E1 as substrate at 0.1 to 0.5 uM after 45 mins by thin layer chromatography; how it was run: as §4
MCF7 [9] = test: Cytotoxicity against human estrogen-starved estrogen-sensitive MCF7 cells assessed as cell growth at 0.1 uM after 7 days by MTS assay relative to control; assay type: functional; settings: MCF7, 168 h, read-out: Activity; how it was run: as §1
[10] = target: T4, 3-keto-steroid reductase/17-beta-hydroxysteroid dehydrogenase 7 (Homo sapiens) (UniProt P56937); test: Inhibition of 17-beta HSD7 (unknown origin) transfected in HEK293 cells using [14C]E1 as substrate at 10 uM; assay type: cell-based; how it was run: as §3
T4 sequence (whole entry): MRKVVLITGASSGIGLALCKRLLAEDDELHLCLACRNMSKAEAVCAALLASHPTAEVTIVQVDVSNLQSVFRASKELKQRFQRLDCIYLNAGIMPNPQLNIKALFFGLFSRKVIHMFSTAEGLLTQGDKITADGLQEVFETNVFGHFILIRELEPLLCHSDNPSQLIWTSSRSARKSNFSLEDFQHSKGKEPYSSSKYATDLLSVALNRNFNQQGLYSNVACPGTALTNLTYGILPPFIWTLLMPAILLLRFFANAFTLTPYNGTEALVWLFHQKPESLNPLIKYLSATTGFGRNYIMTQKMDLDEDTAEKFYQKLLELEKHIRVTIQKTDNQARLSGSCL

[11] = target: T1, 17-beta-hydroxysteroid dehydrogenase type 1 (Homo sapiens); test: Competitive inhibition of 17-beta HSD1 (unknown origin) using [14C]E1/E1 as substrate assessed as transformation of [14C]E1 to [14C]E2 at 0.1 to 0.5 uM after 45 mins by thin layer chromatography; how it was run: as §4
Cytochrome P450 3A4 = Cytochrome P450 3A4 (Homo sapiens, UniProt P08684); test: Inhibition of CYP3A4 (unknown origin) by fluorescence assay; assay type: ADME
How it was run: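 Commercial CYP3A4 kit with dibenzylfluorescein as substrate, read by fluorescence of its enzymatic product. Compound dissolved in DMSO/acetonitrile (5:95). IC50 from means of at least two experiments in triplicate.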

[12] = target: T5, 17-beta-hydroxysteroid dehydrogenase type 2 (Homo sapiens) (UniProt P37059); test: Inhibition of 17-beta HSD2 (unknown origin) transfected in HEK293 cells using [14C]E2 as substrate at 10 uM; assay type: cell-based; how it was run: as §3
T5 sequence (whole entry): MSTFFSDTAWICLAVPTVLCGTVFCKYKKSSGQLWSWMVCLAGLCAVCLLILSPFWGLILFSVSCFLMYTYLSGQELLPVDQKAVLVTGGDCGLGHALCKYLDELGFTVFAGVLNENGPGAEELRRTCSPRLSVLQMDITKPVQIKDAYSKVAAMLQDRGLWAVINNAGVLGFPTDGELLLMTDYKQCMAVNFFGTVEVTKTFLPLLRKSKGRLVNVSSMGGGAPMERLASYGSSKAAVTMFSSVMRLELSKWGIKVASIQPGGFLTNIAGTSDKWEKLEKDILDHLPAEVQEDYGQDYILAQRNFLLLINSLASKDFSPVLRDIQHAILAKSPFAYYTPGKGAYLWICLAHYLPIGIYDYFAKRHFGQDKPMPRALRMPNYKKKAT

[13] = target: T2, 17-beta-hydroxysteroid dehydrogenase type 1; test: Inhibition of 17-beta HSD1 in human T47D cells assessed as transformation of [14C]E1 to [14C]E2 after 24 hrs by thin layer chromatography; assay type: cell-based; how it was run: as §2

Cytochrome P450 3A4, sequence (P08684 whole entry): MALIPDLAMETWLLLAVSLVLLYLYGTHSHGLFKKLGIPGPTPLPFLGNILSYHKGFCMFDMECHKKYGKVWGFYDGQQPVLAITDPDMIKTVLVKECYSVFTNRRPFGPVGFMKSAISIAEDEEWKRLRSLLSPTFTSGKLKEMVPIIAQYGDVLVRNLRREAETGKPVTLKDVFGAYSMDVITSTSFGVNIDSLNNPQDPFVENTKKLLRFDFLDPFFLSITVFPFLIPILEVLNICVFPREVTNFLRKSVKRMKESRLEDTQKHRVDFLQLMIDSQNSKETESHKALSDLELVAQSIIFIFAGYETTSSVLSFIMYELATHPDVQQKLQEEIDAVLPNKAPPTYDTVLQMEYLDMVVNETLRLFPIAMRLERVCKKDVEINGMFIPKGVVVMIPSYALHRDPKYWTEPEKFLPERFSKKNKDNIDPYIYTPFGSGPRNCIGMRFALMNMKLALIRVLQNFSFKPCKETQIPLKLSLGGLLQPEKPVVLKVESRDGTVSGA

SMILES: C[C@]12CC[C@@H]3c4ccc(CCBr)cc4CC[C@H]3[C@@H]1C[C@H](Cc1cccc(C(N)=O)c1)[C@@H]2O
- IC50 [4]: 97 nM
- inhibition [5]: 34%
- percent proliferation above basal control at 1 µM (MCF7 [6]): 0%
- inhibition [7]: tde
- inhibition [8]: Active
- percent proliferation above basal control at 0.1 µM (MCF7 [9]): 0%
- inhibition [10]: 9%
- inhibition [11]: Active
- IC50 (Cytochrome P450 3A4): 3900 nM
- inhibition [12]: 7%

SMILES: C[C@]12CC[C@@H]3c4ccc(CCc5ccccc5)cc4CC[C@H]3[C@@H]1C[C@H](Cc1cccc(C(N)=O)c1)[C@@H]2O
- inhibition [1]: 17%
- percent proliferation above basal control at 0.1 µM (T47D [2]): 0%
- % proliferation above basal control (0% = control) at 1 µM (T47D [3]): 0%

SMILES: C[C@]12CC[C@@H]3c4ccc(OCCBr)cc4CC[C@H]3[C@@H]1C[C@H](Cc1cccc(C(N)=O)c1)[C@@H]2O
- IC50 [13]: 172 nM
- inhibition [1]: 37%
- percent proliferation above basal control at 0.1 µM (T47D [2]): 0%
- % proliferation above basal control (0% = control) at 1 µM (T47D [3]): 0%

SMILES: CCCCCCCN(C)[C@H]1CC[C@H]2C3CC[C@H]4NC(=O)CC[C@]4(C)[C@H]3CC[C@]12C (some centres undefined)
- inhibition [10]: 81%

SMILES: CN(C)C(=O)c1ccc2c(c1)CC[C@@H]1[C@@H]2CC[C@]2(C)[C@@H](O)[C@@H](Cc3cccc(C(N)=O)c3)C[C@@H]12
- percent proliferation above basal control at 1 µM (MCF7 [6]): 15%
- percent proliferation above basal control at 0.1 µM (MCF7 [9]): 5%
- inhibition [1]: 1%

SMILES: C[C@]12CC[C@@H]3c4ccc(O)cc4CC[C@H]3[C@@H]1C[C@H](Cc1cccc(C(N)=O)c1)[C@@H]2O
- inhibition [5]: 6%
- percent proliferation above basal control at 1 µM (MCF7 [6]): > 30%
- percent proliferation above basal control at 0.1 µM (MCF7 [9]): > 30%
- inhibition [10]: 0%
- IC50 (Cytochrome P450 3A4): 1500 nM
- inhibition [1]: 72%
- inhibition [12]: 0%

SMILES: C[C@]12CC[C@@H]3c4ccc(CCCO)cc4CC[C@H]3[C@@H]1C[C@H](Cc1cccc(C(N)=O)c1)[C@@H]2O
- inhibition [1]: 20%
- percent proliferation above basal control at 0.1 µM (T47D [2]): 0%
- % proliferation above basal control (0% = control) at 1 µM (T47D [3]): 5%

Further lines, with some results ahead:

- inhibition [1]: 12%
SMILES: C[C@]12CC[C@@H]3c4ccc(CCCl)cc4CC[C@H]3[C@@H]1C[C@H](Cc1cccc(C(N)=O)c1)[C@@H]2O
- percent proliferation above basal control at 0.1 µM (T47D [2]): 0%
- % proliferation above basal control (0% = control) at 1 µM (T47D [3]): 0%

- inhibition [1]: 54%
SMILES: C[C@]12CC[C@@H]3c4ccc(CCI)cc4CC[C@H]3[C@@H]1C[C@H](Cc1cccc(C(N)=O)c1)[C@@H]2O
- percent proliferation above basal control at 0.1 µM (T47D [2]): 0%
- % proliferation above basal control (0% = control) at 1 µM (T47D [3]): 0%

- IC50 [13]: 153 nM
- inhibition [1]: 41%
SMILES: C[C@]12CC[C@@H]3c4ccc(CCCBr)cc4CC[C@H]3[C@@H]1C[C@H](Cc1cccc(C(N)=O)c1)[C@@H]2O
- percent proliferation above basal control at 0.1 µM (T47D [2]): 0%
- % proliferation above basal control (0% = control) at 1 µM (T47D [3]): 0%

- inhibition [1]: 7%
SMILES: C[C@]12CC[C@@H]3c4ccc(CC(=O)O)cc4CC[C@H]3[C@@H]1C[C@H](Cc1cccc(C(N)=O)c1)[C@@H]2O
- percent proliferation above basal control at 1 µM (MCF7 [6]): 5%
- percent proliferation above basal control at 0.1 µM (MCF7 [9]): 0%
